Experimental data taken from ChEMBL document CHEMBL1123152, “Synthesis, structure, and antitumor and antiviral activities of a series of 5-halouridine cyclic 3',5'-monophosphates” (1986).
Converted amounts (≈) assume the structure as drawn.

Columns and labels:
Format in all cases: functional
Human alphaherpesvirus 2 [1] = test: Antiviral activity against Herpes Simplex Virus-2(196)
Procedure, shortened: (§1)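 Primary rabbit kidney cell cultures infected with virus. Value is the minimum concentration that reduces virus-induced cytopathogenicity by 50%. Cytotoxicity was scored as a microscopically detectable alteration of normal cell morphology.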

Human alphaherpesvirus 2 [2] = test: Antiviral activity against Herpes Simplex Virus-2(G); procedure, shortened: as §1
Human alphaherpesvirus 2 [3] = test: Antiviral activity against Herpes Simplex Virus-2(Lyons); procedure, shortened: as §1
Human alphaherpesvirus 1 [4] = test: Antiviral activity against Herpes Simplex Virus-1 (KOS); procedure, shortened: as §1
Human alphaherpesvirus 1 [5] = test: Antiviral activity against Herpes Simplex Virus-1 (McIntyre); procedure, shortened: as §1
L1210 [6] = test: Cytostatic activity against proliferation of L1210/0 cells (murine leukemia L1210 cells); details: Mus musculus, read-out: ID50 (the source's name)
Procedure, shortened: (§2)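 Tumor cell proliferation assay. L1210/0 is the parental murine leukemia line and Raji/0 the parental human lymphoblast line, with a deoxythymidine kinase deficient Raji subline. Value is the ID50, the dose that inhibits cell proliferation by 50%.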

L1210 [7] = test: Cytostatic activity against proliferation of L1210/BdU cells (deoxythymidine kinase deficient L1210 cells); details: Mus musculus, read-out: ID50 (the source's name)
Procedure, shortened: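 Murine L1210 subline deficient in deoxythymidine kinase (L1210/BdU), selected for growth in 260 μg/mL 5-bromo-dU. Proliferation assay; value is the ID50, the dose that inhibits tumor cell proliferation by 50%.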

Raji [8] = test: Cytostatic activity against proliferation of Raji/0 cells (human lymphoblast Raji cells); details: read-out: ID50 (the source's name); procedure, shortened: as §2
Raji [9] = test: Cytostatic activity against proliferation of Raji/TK cells (deoxythymidine kinase deficient Raji cells); details: Homo sapiens, read-out: ID50 (the source's name); procedure, shortened: as §2
[10] = system: Vesicular stomatitis virus; test: Antiviral activity against vesicular stomatitis virus; procedure, shortened: as §1
Vaccinia virus = test: Antiviral activity against vaccinia virus; details: Orthopoxvirus vaccinia; procedure, shortened: as §1
Human alphaherpesvirus 1 [11] = test: Antiviral activity against Herpes Simplex Virus-1 (F); procedure, shortened: as §1

Structure (SMILES): O=c1[nH]c(=O)n([C@@H]2O[C@@H]3COP(=O)(O)O[C@H]3[C@H]2O)cc1Br
- MIC (Human alphaherpesvirus 2 [1]): > 200 µg/mL
- MIC (Human alphaherpesvirus 2 [2]): > 200 µg/mL
- MIC (Human alphaherpesvirus 2 [3]): 150 µg/mL (≈ 390 µM)
- MIC (Human alphaherpesvirus 1 [4]): > 200 µg/mL
- MIC (Human alphaherpesvirus 1 [5]): 200 µg/mL (≈ 519 µM)
- IC50 (L1210 [6]): 315 µg/mL (≈ 818 µM)
- IC50 (L1210 [7]): 294 µg/mL (≈ 764 µM)
- IC50 (Raji [8]): 210 µg/mL (≈ 545 µM)
- IC50 (Raji [9]): 241 µg/mL (≈ 626 µM)
- MIC [10]: > 200 µg/mL
- MIC (Vaccinia virus): > 200 µg/mL
- MIC (Human alphaherpesvirus 1 [11]): > 200 µg/mL

Structure (SMILES): Oc1ncc(Cl)c(O)n1
- IC50 (L1210 [6]): 455 µg/mL (≈ 3110 µM)
- IC50 (L1210 [7]): 660 µg/mL (≈ 4500 µM)
- IC50 (Raji [8]): > 1000 µg/mL
- IC50 (Raji [9]): > 1000 µg/mL

Structure (SMILES): O=c1[nH]c(=O)n([C@@H]2O[C@@H]3COP(=O)(O)O[C@H]3[C@H]2O)cc1I
- IC50 (L1210 [6]): 315 µg/mL (≈ 729 µM)
- IC50 (L1210 [7]): 344 µg/mL (≈ 796 µM)
- IC50 (Raji [8]): 359 µg/mL (≈ 831 µM)
- IC50 (Raji [9]): 722 µg/mL (≈ 1670 µM)

Structure (SMILES): O=c1[nH]c(=O)n(C2O[C@H](CO)[C@@H](O)[C@@H]2O)cc1I (stereo partly drawn)
- IC50 (L1210 [6]): > 1000 µg/mL
- IC50 (L1210 [7]): > 1000 µg/mL
- IC50 (Raji [8]): 639 µg/mL (≈ 1730 µM)
- IC50 (Raji [9]): 738 µg/mL (≈ 1990 µM)

Structure (SMILES): O=c1[nH]c(=O)n([C@@H]2O[C@H](CO)[C@@H](O)[C@H]2O)cc1F [5-FLUOROURIDINE]
- IC50 (L1210 [6]): 0.013 µg/mL (≈ 0.0496 µM)
- IC50 (L1210 [7]): 0.019 µg/mL (≈ 0.0725 µM)
- IC50 (Raji [8]): 0.023 µg/mL (≈ 0.0877 µM)
- IC50 (Raji [9]): 0.085 µg/mL (≈ 0.324 µM)

Structure (SMILES): O=c1[nH]cc(I)c(=O)[nH]1
- IC50 (L1210 [6]): > 1000 µg/mL
- IC50 (L1210 [7]): > 1000 µg/mL
- IC50 (Raji [8]): > 1000 µg/mL
- IC50 (Raji [9]): 612 µg/mL (≈ 2570 µM)

Structure (SMILES): O=c1[nH]c(=O)n([C@@H]2O[C@@H]3COP(=O)(O)O[C@H]3[C@H]2O)cc1F
- MIC (Human alphaherpesvirus 2 [1]): > 100 µg/mL
- MIC (Human alphaherpesvirus 2 [2]): > 100 µg/mL
- MIC (Human alphaherpesvirus 2 [3]): > 100 µg/mL
- MIC (Human alphaherpesvirus 1 [4]): > 100 µg/mL
- MIC (Human alphaherpesvirus 1 [5]): > 100 µg/mL
- IC50 (L1210 [6]): 0.34 µg/mL (≈ 1.05 µM)
- IC50 (L1210 [7]): 0.332 µg/mL (≈ 1.02 µM)
- IC50 (Raji [8]): 0.416 µg/mL (≈ 1.28 µM)
- IC50 (Raji [9]): 1.64 µg/mL (≈ 5.06 µM)
- MIC [10]: 150 µg/mL (≈ 463 µM)
- MIC (Vaccinia virus): 20 µg/mL (≈ 61.7 µM)
- MIC (Human alphaherpesvirus 1 [11]): > 100 µg/mL

Structure (SMILES): O=c1[nH]c(=O)n([C@@H]2O[C@H](CO)[C@@H](O)[C@@H]2O)cc1Br
- IC50 (L1210 [6]): 210 µg/mL (≈ 650 µM)
- IC50 (L1210 [7]): 335 µg/mL (≈ 1040 µM)
- IC50 (Raji [8]): 32 µg/mL (≈ 99 µM)
- IC50 (Raji [9]): 950 µg/mL (≈ 2940 µM)

Structure (SMILES): O=c1[nH]c(=O)n([C@@H]2O[C@@H]3COP(=O)(O)O[C@H]3[C@H]2O)cc1Cl
- MIC (Human alphaherpesvirus 2 [1]): > 400 µg/mL
- MIC (Human alphaherpesvirus 2 [2]): > 400 µg/mL
- MIC (Human alphaherpesvirus 2 [3]): > 400 µg/mL
- MIC (Human alphaherpesvirus 1 [4]): > 400 µg/mL
- MIC (Human alphaherpesvirus 1 [5]): > 400 µg/mL
- IC50 (L1210 [6]): > 1000 µg/mL
- IC50 (L1210 [7]): > 1000 µg/mL
- IC50 (Raji [8]): 278 µg/mL (≈ 816 µM)
- IC50 (Raji [9]): 369 µg/mL (≈ 1080 µM)
- MIC [10]: > 400 µg/mL
- MIC (Vaccinia virus): > 400 µg/mL
- MIC (Human alphaherpesvirus 1 [11]): > 400 µg/mL

Structure (SMILES): O=c1[nH]c(=O)n([C@H]2C[C@H](O)[C@@H](CO)O2)cc1/C=C/Br [BRIVUDINE]
- MIC (Human alphaherpesvirus 2 [1]): 100 µg/mL (≈ 300 µM)
- MIC (Human alphaherpesvirus 2 [2]): 1 µg/mL (≈ 3 µM)
- MIC (Human alphaherpesvirus 2 [3]): 1 µg/mL (≈ 3 µM)
- MIC (Human alphaherpesvirus 1 [4]): 0.02 µg/mL (≈ 0.06 µM)
- MIC (Human alphaherpesvirus 1 [5]): 0.02 µg/mL (≈ 0.06 µM)
- MIC [10]: > 400 µg/mL
- MIC (Vaccinia virus): 2 µg/mL (≈ 6 µM)
- MIC (Human alphaherpesvirus 1 [11]): 0.02 µg/mL (≈ 0.06 µM)

Structure (SMILES): O=c1[nH]c(=O)n([C@@H]2O[C@H](COP(=O)(O)O)[C@@H](O)[C@H]2O)cc1I
- IC50 (L1210 [6]): 703 µg/mL (≈ 1560 µM)
- IC50 (L1210 [7]): > 1000 µg/mL
- IC50 (Raji [8]): > 1000 µg/mL
- IC50 (Raji [9]): > 1000 µg/mL

Structure (SMILES): O=c1[nH]cc(Br)c(=O)[nH]1 [5-BROMOURACIL]
- IC50 (L1210 [6]): > 1000 µg/mL
- IC50 (L1210 [7]): > 1000 µg/mL
- IC50 (Raji [8]): > 1000 µg/mL
- IC50 (Raji [9]): > 1000 µg/mL

Structure (SMILES): O=c1[nH]cc(F)c(=O)[nH]1 [FLUOROURACIL]
- IC50 (L1210 [6]): 0.208 µg/mL (≈ 1.6 µM)
- IC50 (L1210 [7]): 0.286 µg/mL (≈ 2.2 µM)
- IC50 (Raji [8]): 1.35 µg/mL (≈ 10.4 µM)
- IC50 (Raji [9]): 3.37 µg/mL (≈ 25.9 µM)

Structure (SMILES): O=c1[nH]c(=O)n([C@@H]2O[C@H](COP(=O)(O)O)[C@@H](O)[C@H]2O)cc1Br
- IC50 (L1210 [6]): 385 µg/mL (≈ 955 µM)
- IC50 (L1210 [7]): 376 µg/mL (≈ 933 µM)
- IC50 (Raji [8]): 48 µg/mL (≈ 119 µM)
- IC50 (Raji [9]): > 1000 µg/mL

Structure (SMILES): O=c1[nH]c(=O)n(C2O[C@H](COP(=O)(O)O)[C@@H](O)[C@@H]2O)cc1F (stereo partly drawn)
- IC50 (L1210 [6]): 0.024 µg/mL (≈ 0.0701 µM)
- IC50 (L1210 [7]): 0.03 µg/mL (≈ 0.0877 µM)
- IC50 (Raji [8]): 0.029 µg/mL (≈ 0.0848 µM)
- IC50 (Raji [9]): 0.141 µg/mL (≈ 0.412 µM)
